Assay results taken from ChEMBL document CHEMBL2157922, “Synthesis and antifungal activity of diverse C-2 pyridinyl and pyridinylvinyl substituted quinolines” (2012).
Values after ≈ are worked out from the molar mass of the structure shown.

What was measured:
[1] = test system: Cryptococcus neoformans; assay: Antifungal activity against Cryptococcus neoformans IM 983040 after 48 hrs by broth microdilution technique; format: functional; conditions: IM 983040, 48 h
How it was run: (§1)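 C. neoformans was tested by 96-well RPMI-1640 microdilution, with DMSO-matched growth and sterility control wells. Plates were incubated 48 h at 30 °C in a moist, dark chamber and read at OD405. % inhibition = 100 − (CTW − SCW)/(GCW − SCW), in duplicate. For the clinical isolates, MIC80 and MIC50 are the lowest concentrations giving 80% and 50% inhibition.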

[2] = test system: Candida albicans; assay: Antifungal activity against Candida albicans ATCC 10231 at 31.2 ug/ml after 24 hrs; format: functional; conditions: ATCC 10231, 24 h
How it was run: (§2)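 C. albicans was grown in 96-well RPMI-1640 broth microdilution with compound wells diluted from DMSO stocks. Growth wells with matched DMSO and sterility wells were included. After 24 h at 30 °C in a moist, dark chamber, OD405 was read. % inhibition = 100 − (CTW − SCW)/(GCW − SCW) OD, done in duplicate.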

[3] = test system: Aspergillus niger; assay: Antifungal activity against Aspergillus niger ATCC 9029 after 48 hrs by broth microdilution technique; format: functional; conditions: ATCC 9029, 48 h
How it was run: (§3)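 Moulds and dermatophytes were run by CLSI broth microdilution in MOPS-buffered RPMI-1640 at pH 7.0. Aspergillus was incubated at 30 °C and dermatophytes at 28–30 °C, in a moist, dark chamber. MIC100, the lowest concentration with no visible growth, was read visually at a time set by growth of the control fungus.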

[4] = test system: Aspergillus fumigatus; assay: Antifungal activity against Aspergillus fumigatus ATCC 26934 after 48 hrs by broth microdilution technique; format: functional; conditions: ATCC 26934, 48 h; how it was run: as §3
[5] = test system: Candida albicans; assay: Antifungal activity against Candida albicans CCC 127 after 48 hrs by broth microdilution technique; format: functional; conditions: CCC 127, 48 h
[6] = test system: Candida albicans; assay: Antifungal activity against Candida albicans CCC 130 after 48 hrs by broth microdilution technique; format: functional; conditions: CCC 130, 48 h
[7] = test system: Candida albicans; assay: Antifungal activity against Candida albicans ATCC 10231 at 15.6 ug/ml after 24 hrs; format: functional; conditions: ATCC 10231, 24 h; how it was run: as §2
[8] = test system: Cryptococcus neoformans; assay: Antifungal activity against Cryptococcus neoformans ATCC 32264 at 3.9 ug/ml after 48 hrs; format: functional; conditions: ATCC 32264, 48 h; how it was run: as §1
[9] = test system: Cryptococcus neoformans; assay: Antifungal activity against Cryptococcus neoformans IM 042074 after 48 hrs by broth microdilution technique; format: functional; conditions: IM 042074, 48 h; how it was run: as §1
[10] = test system: Candida albicans; assay: Antifungal activity against Candida albicans CCC 126 after 48 hrs by broth microdilution technique; format: functional; conditions: CCC 126, 48 h
[11] = test system: Candida albicans; assay: Antifungal activity against Candida albicans CCC 125 after 48 hrs by broth microdilution technique; format: functional; conditions: CCC 125, 48 h
[12] = test system: Pichia kudriavzevii; assay: Antifungal activity against Candida krusei CCC 117 after 48 hrs by broth microdilution technique; format: functional; conditions: CCC 117, 48 h
[13] = test system: Trichophyton mentagrophytes; assay: Antifungal activity against Trichophyton mentagrophytes ATCC 9972 after 48 hrs by broth microdilution technique; format: functional; conditions: ATCC 9972, 48 h; how it was run: as §3
[14] = test system: Saccharomyces cerevisiae; assay: Antifungal activity against Saccharomyces cerevisiae ATCC 9763 after 48 hrs by broth microdilution technique; format: functional; conditions: ATCC 9763, 48 h
How it was run: (§4)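 Yeasts were tested by CLSI broth microdilution in RPMI-1640 buffered to pH 7.0 with MOPS, with compound from 250 down to 0.98 in DMSO stocks. Trays were held at 30 °C in a moist, dark chamber. MIC100, the lowest concentration giving total visual inhibition against the growth control, was read by eye at 48 h.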

[15] = test system: Cryptococcus neoformans; assay: Antifungal activity against Cryptococcus neoformans IM 972724 after 48 hrs by broth microdilution technique; format: functional; conditions: IM 972724, 48 h; how it was run: as §1
[16] = test system: Cryptococcus neoformans; assay: Antifungal activity against Cryptococcus neoformans ATCC 32264 at 31.2 ug/ml after 48 hrs; format: functional; conditions: ATCC 32264, 48 h; how it was run: as §1
[17] = test system: Candida albicans; assay: Antifungal activity against Candida albicans CCC 130 after 24 hrs by broth microdilution technique; conditions: CCC 130, 24 h
[18] = test system: Cryptococcus neoformans; assay: Antifungal activity against Cryptococcus neoformans ATCC 32264 after 48 hrs by broth microdilution technique; format: functional; conditions: ATCC 32264, 48 h; how it was run: as §4
[19] = test system: Candida tropicalis; assay: Antifungal activity against Candida tropicalis CCC 131 after 48 hrs by broth microdilution technique; format: functional; conditions: CCC 131, 48 h
[20] = test system: Candida albicans; assay: Antifungal activity against Candida albicans CCC 128 after 48 hrs by broth microdilution technique; format: functional; conditions: CCC 128, 48 h
[21] = test system: Candida albicans; assay: Antifungal activity against Candida albicans CCC 129 after 48 hrs by broth microdilution technique; format: functional; conditions: CCC 129, 48 h
[22] = test system: Cryptococcus neoformans; assay: Antifungal activity against Cryptococcus neoformans IM 972751 after 48 hrs by broth microdilution technique; format: functional; conditions: IM 972751, 48 h; how it was run: as §1
[23] = test system: Candida albicans; assay: Antifungal activity against Candida albicans ATCC 10231 at 7.8 ug/ml after 24 hrs; format: functional; conditions: ATCC 10231, 24 h; how it was run: as §2
[24] = test system: Candida parapsilosis; assay: Antifungal activity against Candida parapsilosis CCC 124 after 48 hrs by broth microdilution technique; format: functional; conditions: Lodderomyces parapsilosis, CCC 124, 48 h
[25] = test system: Cryptococcus neoformans; assay: Antifungal activity against Cryptococcus neoformans ATCC 32264 at 15.6 ug/ml after 48 hrs; format: functional; conditions: ATCC 32264, 48 h; how it was run: as §1
[26] = test system: Cryptococcus neoformans; assay: Antifungal activity against Cryptococcus neoformans IM 983036 after 48 hrs by broth microdilution technique; format: functional; conditions: IM 983036, 48 h; how it was run: as §1
[27] = test system: Candida albicans; assay: Antifungal activity against Candida albicans ATCC 10231 after 48 hrs by broth microdilution technique; format: functional; conditions: ATCC 10231, 48 h; how it was run: as §4
[28] = test system: Nannizzia gypsea; assay: Antifungal activity against Microsporum gypseum CCC 115 after 48 hrs by broth microdilution technique; format: functional; conditions: CCC 115, 48 h; how it was run: as §3
[29] = test system: Nakaseomyces glabratus; assay: Antifungal activity against Candida glabrata CCC 115 after 48 hrs by broth microdilution technique; format: functional; conditions: CCC 115, 48 h
[30] = test system: Trichophyton rubrum; assay: Antifungal activity against Trichophyton rubrum CCC 113 after 48 hrs by broth microdilution technique; format: functional; conditions: CCC 113, 48 h
[31] = test system: Cryptococcus neoformans; assay: Antifungal activity against Cryptococcus neoformans IM 00319 after 48 hrs by broth microdilution technique; format: functional; conditions: IM 00319, 48 h; how it was run: as §1
[32] = test system: Aspergillus flavus; assay: Antifungal activity against Aspergillus flavus ATCC 9170 after 48 hrs by broth microdilution technique; format: functional; conditions: ATCC 9170, 48 h; how it was run: as §3

Structure (SMILES): CCc1ccc2nc(-c3ccccn3)ccc2c1
- MIC50 [1]: 3.9 mg/L (≈ 16.6 µM)
- MIC80 [1]: 7.8 mg/L (≈ 33.3 µM)
- inhibition at 31.2 µg/mL [2]: 80%
- MFC [3]: > 250 mg/L
- MIC [3]: 250 mg/L (≈ 1070 µM)
- MFC [4]: 125 mg/L (≈ 533 µM)
- MIC [4]: 62 mg/L (≈ 265 µM)
- MIC50 [5]: 62.5 mg/L (≈ 267 µM)
- MIC80 [5]: 62.5 mg/L (≈ 267 µM)
- MIC80 [6]: 62.5 mg/L (≈ 267 µM)
- inhibition at 15.6 µg/mL [7]: 80%
- inhibition at 3.9 µg/mL [8]: 50%
- MIC50 [9]: 3.9 mg/L (≈ 16.6 µM)
- MIC80 [9]: 7.8 mg/L (≈ 33.3 µM)
- MIC50 [10]: 15.6 mg/L (≈ 66.6 µM)
- MIC80 [10]: 31.2 mg/L (≈ 133 µM)
- MIC50 [11]: 62.5 mg/L (≈ 267 µM)
- MIC80 [11]: 125 mg/L (≈ 533 µM)
- MIC50 [12]: 31.2 mg/L (≈ 133 µM)
- MIC80 [12]: 62.5 mg/L (≈ 267 µM)
- MFC [13]: 62 mg/L (≈ 265 µM)
- MIC [13]: 62 mg/L (≈ 265 µM)
- MFC [14]: 250 mg/L (≈ 1070 µM)
- MIC [14]: 62 mg/L (≈ 265 µM)
- MIC50 [15]: 3.9 mg/L (≈ 16.6 µM)
- MIC80 [15]: 7.8 mg/L (≈ 33.3 µM)
- inhibition at 31.2 µg/mL [16]: 80%
- MIC50 [17]: 31.2 mg/L (≈ 133 µM)
- MFC [18]: 125 mg/L (≈ 533 µM)
- MIC [18]: 31 mg/L (≈ 132 µM)
- MIC50 [18]: 3.9 mg/L (≈ 16.6 µM)
- MIC80 [18]: 15.6 mg/L (≈ 66.6 µM)
- MIC50 [19]: 15.6 mg/L (≈ 66.6 µM)
- MIC80 [19]: 31.2 mg/L (≈ 133 µM)
- MIC50 [20]: 31.2 mg/L (≈ 133 µM)
- MIC80 [20]: 62.5 mg/L (≈ 267 µM)
- MIC50 [21]: 31.2 mg/L (≈ 133 µM)
- MIC80 [21]: 62.5 mg/L (≈ 267 µM)
- MIC50 [22]: 3.9 mg/L (≈ 16.6 µM)
- MIC80 [22]: 15.6 mg/L (≈ 66.6 µM)
- inhibition at 7.8 µg/mL [23]: 50%
- MIC50 [24]: 15.6 mg/L (≈ 66.6 µM)
- MIC80 [24]: 31.2 mg/L (≈ 133 µM)
- inhibition at 15.6 µg/mL [25]: 80%
- MIC50 [26]: 3.9 mg/L (≈ 16.6 µM)
- MIC80 [26]: 7.8 mg/L (≈ 33.3 µM)
- MFC [27]: 250 mg/L (≈ 1070 µM)
- MIC [27]: 62 mg/L (≈ 265 µM)
- MIC50 [27]: 7.8 mg/L (≈ 33.3 µM)
- MIC80 [27]: 15.6 mg/L (≈ 66.6 µM)
- MFC [28]: 62 mg/L (≈ 265 µM)
- MIC [28]: 62 mg/L (≈ 265 µM)
- MIC50 [29]: 62.5 mg/L (≈ 267 µM)
- MIC80 [29]: 62.5 mg/L (≈ 267 µM)
- MFC [30]: 62 mg/L (≈ 265 µM)
- MIC [30]: 62 mg/L (≈ 265 µM)
- MIC50 [31]: 7.8 mg/L (≈ 33.3 µM)
- MIC80 [31]: 15.6 mg/L (≈ 66.6 µM)
- MFC [32]: 125 mg/L (≈ 533 µM)
- MIC [32]: 62 mg/L (≈ 265 µM)
